# Compound activity: PubChem, several laboratories
# A selection: hits, their analogues and other compounds. The true share with any hit is near 3%.
# GRIN3A LBD mod: binders of NR3A ligand-binding domain, primary screen, biophysical, differential scanning fluorimetry, uHTS; Glutamate receptor ionotropic, NMDA 3A (GRIN3A) ligand-binding domain; Tm shift relative to glycine control, % at 25 µM; NR3A LBD differential scanning fluorimetry, Tm shift; 0% = protein alone, 100% = glycine-bound protein; 340,000 tested, 2.5% active;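 active means melting temperature shift of at least 10% of the positive control shift, at one fixed dose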
# JMJD2C inh: inhibitors of GASC-1 histone demethylase, primary screen, biochemical, fluorescence, DELFIA europium. Lysine-specific demethylase 4C (Homo sapiens), Q9H3R0. GST-JMJD2C(1-420) H3K9me3 demethylation. inhibition, % at 2.35 µM. 330,000 tested, 0.069% active. AID 2099, 2009;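 active means more than half of a compound's replicate wells show inhibition beyond 50%, single wells judged on their own value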;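 further: signal counts dimethyl H3K9 product captured on neutravidin plate; 0% = median of DMSO wells and 100% = 0.3 times that DMSO median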
# aDG glyco up: activators of alpha-DG glycosylation, primary screen, uHTS, Pro5-aDG cells, AlphaScreen; alpha-DG glycosylation AlphaScreen (IIH6); 0% Pro5, 100% B10-LARGE cell signal; activation, % at 10 µM; 360,000 tested, 0.22% active; AID 624168, 2012;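 active means activation of at least 8% versus controls, or a plate z-score of at least 8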;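 further: Pro5 are CHO cells carrying HIG-tagged alpha-DG that lacks glycosylation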
# GC-B act: human GC-B receptor activators, primary screen, HEK293 GC-B cells, cGMP TR-FRET, EC30 CNP; 0% at EC30 CNP, 100% saturating CNP; Atrial natriuretic peptide receptor 2 (Homo sapiens), P20594; activation, % at 10 µM; 370,000 tested, 0.11% active;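 active means activation at 10 µM reaching about 35% in either raw or pattern-adjusted values, limit read from the data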
# Target sequence (P20594 whole entry, looked up): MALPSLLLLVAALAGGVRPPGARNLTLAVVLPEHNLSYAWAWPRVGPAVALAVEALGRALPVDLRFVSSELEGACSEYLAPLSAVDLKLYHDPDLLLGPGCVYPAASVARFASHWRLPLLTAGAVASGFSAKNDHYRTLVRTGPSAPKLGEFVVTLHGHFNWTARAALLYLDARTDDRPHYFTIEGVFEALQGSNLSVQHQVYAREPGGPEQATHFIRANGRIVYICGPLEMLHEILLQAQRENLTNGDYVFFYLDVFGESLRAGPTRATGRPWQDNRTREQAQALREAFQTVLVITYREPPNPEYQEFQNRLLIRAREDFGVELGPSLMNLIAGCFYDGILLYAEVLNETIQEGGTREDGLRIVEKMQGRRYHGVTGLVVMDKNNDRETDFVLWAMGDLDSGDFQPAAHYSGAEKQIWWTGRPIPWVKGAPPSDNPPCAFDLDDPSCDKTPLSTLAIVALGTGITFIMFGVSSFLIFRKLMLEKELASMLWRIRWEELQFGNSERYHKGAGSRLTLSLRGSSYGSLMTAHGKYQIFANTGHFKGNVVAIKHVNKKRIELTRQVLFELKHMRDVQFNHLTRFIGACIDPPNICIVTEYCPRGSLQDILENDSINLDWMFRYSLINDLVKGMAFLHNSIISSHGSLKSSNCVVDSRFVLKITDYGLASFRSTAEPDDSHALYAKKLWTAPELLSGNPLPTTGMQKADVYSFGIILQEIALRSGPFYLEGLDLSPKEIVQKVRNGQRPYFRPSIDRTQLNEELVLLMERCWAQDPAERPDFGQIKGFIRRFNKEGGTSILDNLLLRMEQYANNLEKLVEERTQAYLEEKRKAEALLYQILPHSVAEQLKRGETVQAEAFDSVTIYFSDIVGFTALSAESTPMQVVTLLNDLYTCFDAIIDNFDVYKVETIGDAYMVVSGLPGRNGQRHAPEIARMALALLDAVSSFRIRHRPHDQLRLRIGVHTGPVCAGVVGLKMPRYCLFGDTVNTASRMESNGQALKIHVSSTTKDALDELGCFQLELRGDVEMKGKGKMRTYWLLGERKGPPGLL
# Lipid droplet: inhibitors of hepatocyte lipid droplet formation, primary screen, imaging, high-throughput imaging, BODIPY stain. AML12 mouse hepatocytes, oleate lipid droplets. 240,000 tested, 0.4% active. inhibition, % at 6.5 µM;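 active means lipid droplet intensity inhibited by at least 50%, with more than 500 cells counted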
#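 Assay system: AML12 mouse liver cells | Compound dosing: One dose, 6.5 µM compound | Read-out basis: Droplet intensity reduction, % inhibition | Measured by: Fluorescence imaging, 20x objective, two fields per well | Schedule: Overnight treatment with compound plus oleate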
# NPR1 activator: GC-A stimulated cGMP production enhancers – HEK293 GC-A cells, cGMP TR-FRET, EC30 ANP, primary screen; Atrial natriuretic peptide receptor 1 (Homo sapiens), P16066; 0% at EC30 ANP, 100% saturating ANP; activation, % at 10 µM; 370,000 tested, 0.14% active; in the data active means activation above about 40%
# Active calls of the source: *; i = inactive; nt = no result shown.
SMILES,GRIN3A LBD mod,JMJD2C inh,aDG glyco up,GC-B act,Lipid droplet,NPR1 activator
CN1CCCC2(CCCN(Cc3nc(Cc4cccc(C(F)(F)F)c4)no3)C2)C1 (stereo not drawn),-1,-1,2,-4,-30,-2
O=C(OC12CCCN(C1)/C(=C/c1ccc(Cl)cc1)C2)c1ccc(Cl)cc1 (stereo not drawn),nt,nt,nt,-1,nt,6
Nc1[nH]c(C(=O)c2ccc(Br)cc2)c(-c2ccc(F)cc2)c1C(=O)NCCc1c[nH]c2ccccc12,nt,nt,nt,-5,nt,-8
O=[N+]([O-])c1ccccc1S(=O)(=O)N1CCSCC1,4,1,0,1,nt,2
CCOc1ccc(-n2c(SCc3nc4ccccc4[nH]3)nnc2-c2cccc(Cl)c2)cc1,nt,nt,nt,-20,nt,-18
COC(=O)C(CO)Nc1ncnc2onc(-c3ccc(F)cc3)c12 (stereo not drawn),2,7,0,1,nt,0
O=C(N/N=C/c1c[nH]c2ccccc12)c1ccncc1,7,-34,0,-1,-6,0
CC(C)(C)C(=O)OC12CCCN(C1)/C(=C/c1ccc(Cl)cc1)C2 (stereo not drawn),nt,nt,nt,4,nt,4
Cc1ccc(C(=O)NC(=S)Nc2ccc(NC(=O)c3cccs3)cc2)cc1[N+](=O)[O-],31*,8,0,-1,17,-9
O=C(COC(=O)c1c2c(nc3ccccc13)/C(=C/c1cccc([N+](=O)[O-])c1)CCC2)NC1CCS(=O)(=O)C1 (stereo not drawn),11*,-18,0,1,-9,2
O=C(Nc1ccccc1)Nc1nc(-c2ccc(Cl)cc2)cs1,-8,-3,0,-9,2,7
COc1ccc(C)cc1S(=O)(=O)NCc1ccccn1,nt,nt,0,1,nt,0
C[C@H]1[C@@H](OC(=O)NCc2ccc(C(F)(F)F)cc2)CC[C@@]23CCCN2C(=O)CCC[C@@H]13,nt,nt,nt,-2,nt,-3
CCN(CCn1cccn1)C(=O)c1cc(COc2cccc3cccnc23)on1,-1,4,0,-3,-2,-4
Cc1ccc(C)c(NS(=O)(=O)c2ccc(NC(=O)CSc3ccc(Cl)cc3)cc2)c1,1,-6,0,7,-5,-1
COc1cc(/C=C/C(O)=C/C(=O)/C=C/c2ccc(O)cc2)ccc1O,23*,-2,0,-3,nt,0
O=S(=O)(c1ccc2nc(-c3ccccc3)[nH]c2c1)N1CCN(c2cccc(Cl)c2)CC1,17*,0,1,-3,-6,-9
O=C(CCCC(=O)Nc1ccc(Br)cc1)N/N=C/c1ccccc1,10*,-6,0,-3,7,-4
O=C(COc1ccc(-c2ccccc2)cc1)N1CCN(C(=O)c2cccnc2)CC1,12*,5,0,2,nt,2
CC(=O)c1cccc(NS(=O)(=O)c2ccc(N/C=C/C(=O)c3ccc(F)cc3)cc2)c1,18*,-1,4,-3,12,-10
S=C(NNC(=S)Nc1ccccc1)Nc1ccccc1,35*,-22,0,0,1,-6
COc1ccc(-c2c(-c3cccc(C)c3)oc3ccc(-c4ccc5c(c4)OCO5)cc23)cn1,-5,-25,0,-4,nt,-2
O=C1CC(N2CCOCC2)C(=O)N1c1cc(Cl)cc(Cl)c1 (stereo not drawn),0,26,0,-4,nt,8
O=C(NCc1ccc2c(c1)OCO2)c1cc(-c2ccccn2)nc2ccccc12,-2,-3,0,3,58*,6
Cc1cc2nc(-c3ccc(SCC(=O)Nc4ccc5c(c4)OCCO5)nc3)[nH]c2cc1C,15*,-2,1,nt,nt,nt
SMILES,GRIN3A LBD mod,JMJD2C inh,aDG glyco up,GC-B act,Lipid droplet,NPR1 activator
O=C(CSc1nnc(COc2ccccc2)n1Cc1ccco1)Nc1ccc(OCc2ccccc2)cc1,nt,nt,nt,8,nt,1
Nc1ccccc1C#Cc1ccc2[nH]ccc2c1,19*,0,0,-5,nt,-2
Cc1ccc(Cl)cc1NC(=O)Nc1cccs1,20*,-11,2,-14,-13,-3
Cc1ccc(/C=C2\SC(=S)N(C(Cc3ccccc3)C(=O)O)C2=O)cc1 (stereo not drawn),24*,4,0,-4,0,-6
CC1(C)CC(=O)C2=C(C1)NC(Nc1nc3ccccc3o1)=NC2c1ccccn1 (stereo not drawn),0,i,2,2,1,46*
O=C(Nc1ccc2c(c1)OCO2)N1CCN(c2ccccc2Cl)CC1,27*,2,0,-4,8,2
Cc1cccc(NC(=S)NCCSc2ccc(Cl)cc2)c1,14*,7,0,0,-28,-2
COC(=O)[C@]12C[C@H](CC(=O)NCc3ccc(OC)c(OC)c3)C(=O)N(Cc3ccc4c(c3)OCO4)C1=C[C@H](COCc1ccccc1)O[C@@H]2C,nt,nt,nt,1,nt,0
CCc1ccc(-c2cc(C)no2)cc1S(=O)(=O)NCCCN1CCN(c2ccccc2)CC1,-4,7,1,-5,-36,-5
CCOc1ccc(NC(=O)CCCN2C(=S)NC(C)(C)CC2C)cc1 (stereo not drawn),12*,5,0,0,-6,1
C=CCC[C@H](Cc1ccc(F)cc1)C(=O)OC[C@@H](Cc1c[nH]c2ccccc12)NC(=O)[C@@H](CC=C)CC(=O)N[C@@H](CO)Cc1ccccc1,16*,11,3,-11,nt,-4
COc1c2c(cc3c1c(=O)c1ccccc1n3C)OCO2,nt,nt,nt,-2,nt,2
Cc1ccc(NS(=O)(=O)c2cc(C(=O)NCCSc3ccc(C)cc3)ccc2C)cc1,13*,-10,0,1,nt,-8
COc1ccc(/C=C2/C(=O)C(C)(C(C)C)CCC2C)cc1 (stereo not drawn),10*,-1,0,0,2,6
CCOC(=O)c1ccc(NC(=O)Nc2ccc3c4c(cccc24)C(=O)N3CC)cc1,17*,23,0,6,nt,2
CC(C)C(Cl)=NOC(=O)Nc1ccc(S(N)(=O)=O)cc1,0,nt,0,6,nt,4
Cc1ccc(Nc2nc(C)cs2)cc1,26*,-1,0,1,13,2
COC(=O)C1=C(C)N(Cc2ccc(C(F)(F)F)cc2)C(=NCc2ccc(OC)cc2)NC1c1ccccc1C(F)(F)F (stereo not drawn),nt,nt,nt,-2,nt,-7
Cc1ccc(S(=O)(=O)N2CCC(c3nc4ccccc4o3)CC2)s1,nt,nt,nt,-7,nt,-2
Cc1ccc(Cn2cc(COC(=O)N3CCCC3)nn2)cc1,nt,nt,nt,2,nt,-3
O=C(Cc1c(F)cccc1Cl)Nc1cccc(S(=O)(=O)NC2=NCCCCC2)c1,2,18,0,4,nt,1
